# Compound activity from PubChem BioAssay.
# The list is not random: actives were taken first. Their share in the collection is about 2.5%.
# SENP7 inh: blocks the human protease SENP7; Q9BQF6; recombinant SENP7, Z-RLRGG-aminoluciferin luminescence, 40 min; inhibition, % at 5 µM; 330,000 compounds, 1.5% hits; AID 434973;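 active = inhibition above about 50% at the single test dose, limit read from the data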
# Target sequence (Q9BQF6 706-1050 limits assumed): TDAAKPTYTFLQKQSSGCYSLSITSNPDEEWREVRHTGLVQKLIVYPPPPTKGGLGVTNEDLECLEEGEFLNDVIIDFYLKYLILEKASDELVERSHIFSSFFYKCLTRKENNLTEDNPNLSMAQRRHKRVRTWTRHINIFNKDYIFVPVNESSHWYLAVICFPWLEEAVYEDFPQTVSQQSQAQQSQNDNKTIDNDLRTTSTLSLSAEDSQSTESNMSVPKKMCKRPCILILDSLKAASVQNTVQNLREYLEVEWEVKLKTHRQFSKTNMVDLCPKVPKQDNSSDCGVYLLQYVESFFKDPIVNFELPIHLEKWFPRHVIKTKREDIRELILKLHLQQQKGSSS
# SENP6 block: SENP6 protease inhibition | Recombinant SENP6 catalytic domain, aminoluciferin luminescence | 330,000 compounds, 1.8% hits | Q9GZR1 | inhibition, % at 10 µM | AID 2599;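 active = inhibition above about 50% at the single tested dose, limit read from the data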
# SENP8 block-1: inhibitors of human SENP8 protease; Q96LD8; purified SENP8, Z-RLRGG-aminoluciferin cleavage, luminescence; inhibition, % at 10 µM; 330,000 compounds, 1.2% hits; in the data active = inhibition above about 50%
# Target sequence (Q96LD8 whole entry, looked up): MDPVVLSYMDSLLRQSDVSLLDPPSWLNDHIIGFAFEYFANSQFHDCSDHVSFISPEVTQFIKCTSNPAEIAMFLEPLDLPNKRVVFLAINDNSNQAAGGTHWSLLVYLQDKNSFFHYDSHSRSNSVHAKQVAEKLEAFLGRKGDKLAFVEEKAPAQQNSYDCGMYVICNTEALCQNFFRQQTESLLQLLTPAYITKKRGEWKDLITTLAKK
# SENP1 inh: SENP1 (human) catalytic domain inhibition. AID 624204. recombinant SENP1 catalytic domain, CyPet-SUMO1-YPet FRET cleavage. Q9P0U3. inhibition, % at 10 µM. 360,000 compounds, 0.21% hits;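 active = inhibition at least 30% at 10 µM, raw YFP signal under a set limit, fluorescence ratio 0.5 to 1.5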
#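 system = hSENP1 catalytic domain, recombinant | reagent = SFCypet-SUMO1-SFYpet substrate at 25 nM | doses = one dose per compound, 10 µM, 0.5% DMSO | incubation = enzyme reaction for 50 min at room temperature, dark | measured by = FRET, CFP and YFP emission | controls = no-enzyme low, enzyme-DMSO high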
# SENP8 block-2: inhibitors of human SENP8 protease. recombinant SENP8, Nedd8 substrate fluorescence. inhibition, % at 20 µM. 360,000 compounds, 0.64% hits. AID 602440; in the data active = inhibition mostly above about 40%, no sharp cut-off; inactive = mostly below about 27%
# A number is an active result; n = inactive; x = no result shown.
SMILES,SENP7 inh,SENP6 block,SENP8 block-1,SENP1 inh,SENP8 block-2
CC1=NNC(=O)C1C(c1cccc(O)c1)C(C#N)C#N (stereo not drawn),n,n,n,n,n
O=[N+]([O-])c1cccc(NC(=S)N2CCc3ccccc3C2)c1,n,n,n,n,n
Cc1ccccc1NC1=C/C(=N\S(=O)(=O)c2ccc(C(=O)O)cc2)c2ccccc2C1=O,69,94,95,n,88
COc1cc(C=C(c2nc3ccccc3s2)c2nc3ccccc3s2)cc(OC)c1O,n,n,n,n,n
CCC(=O)NC1=C(Cl)C(=O)C(NC(=O)CC)=C(Cl)C1=O,n,n,n,n,50.4
CCCN1C(=O)/C(=C/c2ccc(C)o2)SC1=Nc1ccc(OC)cc1,n,n,n,n,n
O=C(CSc1cn(CC(=O)N2CCOCC2)c2ccccc12)N1CCOCC1,n,n,n,n,n
COc1ccc(N=Nc2cc(OC)c(N)cc2OC)cc1,x,x,x,n,42
COCCn1c(N)c(C(=O)NCC2CCCO2)c2nc3ccccc3nc21 (stereo not drawn),63,84,86,n,n
CN(C)S(=O)(=O)c1cccc(NC(=S)N/N=C/c2ccc(O)c(O)c2O)c1,x,x,x,n,43
O=c1c(N=Nc2ccc(O)cc2)c(-c2ccccc2)[nH]n1-c1ccc([N+](=O)[O-])cc1,n,n,n,n,56
CSc1ccccc1NC(=O)CSc1nnc(Cc2ccccc2)o1,n,n,n,n,n
CCOC(=O)[C@H]1[C@H]2COc3ccccc3[C@@H]2N2C(=O)CN(Cc3ccc(C)cc3)C(=O)[C@@]12C,n,n,n,33.8,n
CCOC(=O)N1CCN(C2=C(NS(=O)(=O)c3ccc(Br)cc3)C(=O)c3ccccc3C2=O)CC1,x,x,x,n,54
O=S(c1ccc2ccccc2c1)c1cnns1 (stereo not drawn),n,n,n,n,44
CC(=O)Oc1ccc(-c2csc(Nc3ccccn3)n2)cc1,x,x,x,n,n
CN(c1ccc([N+](=O)[O-])cc1)c1cc2c(c3c1ccn3C)C1CCC2C1 (stereo not drawn),x,x,x,n,n
CC(C#N)N1CCN(S(=O)(=O)c2ccc3c(c2)CCC3)CC1 (stereo not drawn),n,n,n,n,n
CC(=O)[C@H]1[C@@H]2C(=O)N(c3cccc(Cl)c3)C(=O)[C@@H]2[C@H]2c3ccccc3C=CN21,n,53,n,n,n
COc1ccc(N=Nc2ccc(N)nc2N)cc1,78,78,73,n,n
Cc1[nH]n(-c2ccc([N+](=O)[O-])cc2)c(=O)c1C=NCCN1CCN(C(=O)c2ccc(F)cc2)CC1,90,91,67,n,n
CC(C)(C)CC(C)(C)n1nnnc1N,x,x,x,n,n
C[C@@H]1CN([C@@H](C)CO)C(=O)CCCn2nncc2CO[C@@H]1CN(C)C(=O)Nc1ccnc(N2CCOCC2)c1,x,x,x,n,n
Oc1ccccc1/C=N/Nc1cc(N2CCCC2)nc(N2CCCC2)n1,n,n,n,n,58
COc1ccc(CCNC(=O)c2ccc(CNS(=O)(=O)c3cc(C)ccc3C)cc2)cc1OC,n,n,n,n,n
SMILES,SENP7 inh,SENP6 block,SENP8 block-1,SENP1 inh,SENP8 block-2
Cc1ccccc1C(=O)NCCN1CCOCC1,n,n,n,n,n
O=C(c1ccccc1)c1ccc(-c2ccc(O)cc2)cc1,n,50,51,n,n
Cc1cc(Oc2ccc(-c3nnc(-c4ccccc4)o3)cc2[N+](=O)[O-])ccc1Cl,n,n,n,n,n
O=C(Nc1ccccc1N1CCCC1)c1cc2ccccc2o1,n,63,n,n,n
Fc1ccc(C(CNC(=S)NC2CCCCC2)N2CCOCC2)cc1 (stereo not drawn),n,n,n,n,n
CC(=O)[C@H]1[C@H](c2cccc(Cl)c2)C(C#N)(C#N)[C@@H]2c3ccccc3C=CN21,n,67,n,x,x
C[C@H](NC(=O)c1ccccc1)C(=O)OCC(=O)Nc1ccc(Cl)cn1,x,x,x,n,n
CCOc1cc(C2CC(=O)N3CN(C4CCCCC4)CSC3=C2C#N)ccc1O (stereo not drawn),n,n,n,n,66
O=C1NN(c2cccc(Br)c2)C(=O)/C1=C/c1ccc(-c2cc([N+](=O)[O-])ccc2O)o1,n,n,n,n,51.3
O=C(C(=O)N(C1CCCCC1)C1CCCCC1)c1ccccc1,x,x,x,n,n
Oc1c(Br)cc(Br)cc1C=Nc1cccc2ncccc12,n,72,50,n,n
O=C1NCCCC2c3cc(O)c4ccccc4c3OC12N1CCCCC1 (stereo not drawn),n,71,63,x,x
O=C(CSc1nc2ccccc2[nH]1)c1c[nH]c2ccccc12,n,n,n,n,n
N#C/C(=C\c1ccc(O)c(O)c1)C(=O)Nc1ccccc1,n,79,71,n,n
Cc1oc2c(c1C(=O)c1ccc(Cl)cc1)C(=O)C(=O)c1ccccc1-2,x,x,x,n,113
CN(C)c1ccc(-c2ccnc3c2CC(C)(C(=O)NCc2cccc(Cl)c2)O3)cc1 (stereo not drawn),x,x,x,n,n
CCN(C(C)=O)c1cnc(C=NNC(N)=S)c2ccccc12,x,x,x,n,n
O=C(CSc1n[nH]c(=O)n1C1CC1)Nc1ccc(Cl)c(Cl)c1,n,n,n,n,n
CCOc1ccc(NC(=O)Nc2ccccc2SC)cc1,99,98,95,n,n
O=C(CSc1nnc(COc2ccccc2)o1)N1CCOCC1,n,n,n,n,n
Cc1ccc(NC2C(=O)NC(=O)NC2=O)cc1,x,x,x,n,72
COc1cccc(/C=C/C(=O)Nc2cccc(C(C)=O)c2)c1OC,n,n,n,n,n
CC(C)=CCC/C(C)=C/CC/C(C)=C/CC/C(C)=C/CC1=C(C)C(=O)c2ccccc2C1=O,n,n,n,n,n
COCCCn1c(O)c(/C=C2\N=C(C#N)C(=Nc3ccc(C)cc3)O2)sc1=S,n,n,n,54,n
COc1cccc(CN2CC(C(=O)NCCCn3cccn3)CCC2=O)c1 (stereo not drawn),n,n,n,n,n
SMILES,SENP7 inh,SENP6 block,SENP8 block-1,SENP1 inh,SENP8 block-2
O=[N+]([O-])c1ccccc1N=Nc1c(O)[nH]c2ccc(F)cc12,x,x,x,n,n
O=C1C(Cl)=C(N2CCN(c3ccccc3[N+](=O)[O-])CC2)C(=O)c2ccccc21,x,x,x,n,61
COc1ccccc1/C=C/C(=O)NCC(=O)N/N=C/c1cc(Br)ccc1OC,n,n,n,n,n
Cc1occc1C(=O)Nc1ccc(S(N)(=O)=O)cc1,n,n,n,n,n
Cc1ccc(SCC(=O)OCC(=O)NC(C)c2ccc(F)cc2)cc1 (stereo not drawn),n,n,n,n,n
COC(=O)c1ccc(NC(c2ccc(Cl)cc2)P(=O)(OC)OC)cc1 (stereo not drawn),n,n,n,n,n
CC(C)c1ccc(OCc2ccc(C(=O)O)o2)cc1,76.9,95.4,86.7,n,n
